According to ChEMBL document CHEMBL4359903, “1,2,4-Oxadiazole derivatives targeting EGFR and c-Met degradation in TKI resistant NSCLC” (Eur J Med Chem, 2019):
Calls of active or inactive are those of the source.

How the values were obtained:
CL97 = test: Cell cycle arrest in human CL97 cells harbouring EGFR G719A/T790M mutant assessed as increase in cells accumulation at G2/M phase at 0.4 to 0.8 uM incubated for 48 hrs by propidium iodide based flow cytometry; type: functional
Method in brief: (§1)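 Cells plated at 3 × 10^5 per 6-cm dish and left overnight, then treated for 24 h and 48 h. Pellets fixed in 70% ethanol and stained with 40 µg/ml propidium iodide plus 20 µg/ml RNase A, 30 min on ice in the dark. DNA content read on a FACSCalibur flow cytometer.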

PC-9 = test: Cell cycle arrest in human PC9 cells harbouring EGFR delE746-A750 […] assessed as increase in cells accumulation at G2/M phase at 0.4 to 0.8 uM incubated for 48 hrs by propidium iodide based flow cytometry; type: functional; method in brief: as §1
[1] = test system: Epidermal growth factor receptor (Homo sapiens), P00533 [UNDEFINED MUTATION]; test: Induction of EGFR E746-A750 deletion/T790M mutant degradation in human CL68 cells assessed as reduction in EGFR expression at 0.2 to 0.6 uM incubated for 48 hrs by Western blot analysis; type: cell-based
Method in brief: (§2)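 After 48 h treatment, cells were scraped and lysed in 1% SDS, 50 mM Tris-HCl pH 8.0, 10 mM EDTA with protease and phosphatase inhibitors. Lysates sonicated, protein measured by BCA, equal amounts run on SDS-PAGE and blotted to nitrocellulose. Primary antibodies (EGFR, c-Met, S473-Akt, Akt, GAPDH) used at 1:1000 overnight at 4 °C, HRP secondaries at 1:5000, ECL detection.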

[2] = test system: Epidermal growth factor receptor (Homo sapiens), P00533 [L858R,T790M]; test: Induction of EGFR L858R/T790M double mutant degradation in human NCI-H1975 cells assessed as reduction in EGFR expression at 0.2 to 0.6 uM incubated for 48 hrs by Western blot analysis; type: cell-based; method in brief: as §2

Measured: Activity

O=C(Nc1cccc(-c2nc(-c3ccc(NC(=O)c4cccnc4)cc3Cl)no2)c1)Nc1ccc(NC(=O)C2CC2)c(C(F)(F)F)c1
active: all assays above
